Compound activity (PubChem)
Rows were chosen to be rich in hits. Some 2.9% of all compounds tested hit in one or more screens of this group.
CHO-K1 Ca PAM – nonselective calcium activators in parental CHO-K1 cells, primary screen, counter-screen for M1 PAM project, cell-based, Fluo-8 calcium fluorescence, full deck, 1536-well | ATP EC20; 0% at ATP EC20, 100% at ATP max | activation, % at 3 µM | actives 0.02% (n = 360,000) | AID 602247, 2012;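 active means activation above the run cutoff, the mean activation of all test compounds plus 3 SD, cut at about 40% in these data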;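 further: peak over basal fluorescence ratio in a 140 s read after ATP addition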
CHO parental Ca – ATP-evoked calcium signal inhibitors, parental CHO, primary screen, counter-screen for OX1R antagonist project, cell-based, fluorescence, Fluo-8 calcium dye | parental CHO-K1, ATP-induced calcium, Fluo-8 fluorescence | inhibition, % at 5.6 µM | actives 0.63% (n = 330,000);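 active means inhibition above that plate's mean sample inhibition plus 3 SD, cut at about 26% in these data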;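 further: 0% = ATP-challenged DMSO wells and 100% = DMSO wells without ATP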
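Test system: parental CHO cells; detection: calcium-sensitive Fluo-8 fluorescence; evaluation: percent inhibition of calcium signal; also added: ATP as calcium-mobilizing challenge; repeats: one well per compound; control set: ATP-challenged DMSO wells low, unchallenged DMSO wells high; compound: single nominal dose of 5.6 µM per compound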
CHO-K1 Ca antag – nonselective inhibitor or artifact in parental CHO-K1 cells | ATP-induced calcium, Fluo-8 fluorescence | inhibition, % at 3 µM | actives 0.6% (n = 360,000) | AID 602250;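 active means inhibition above a per-plate cutoff, the plate's mean sample inhibition plus 3 SD, cut at about 24% in these data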;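 further: 0% = DMSO plus EC80 ATP and 100% = DMSO alone without ATP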
OX1R antag-1 – OX1R (HCRTR1) antagonists, primary screen, fluorescence, CHO/OX1R cells, Fluo-8 calcium, orexin A. Fluo-8 calcium fluorescence. inhibition, % at 5 µM. actives 0.43% (n = 330,000);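 active means inhibition above its plate's threshold, mean inhibition of all tested compounds on the plate plus 3 SD, cut at about 37% in these data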;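 further: 0% = orexin A challenge wells and 100% = SB-334867-A antagonist wells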
Target sequence (O43613 whole entry, looked up): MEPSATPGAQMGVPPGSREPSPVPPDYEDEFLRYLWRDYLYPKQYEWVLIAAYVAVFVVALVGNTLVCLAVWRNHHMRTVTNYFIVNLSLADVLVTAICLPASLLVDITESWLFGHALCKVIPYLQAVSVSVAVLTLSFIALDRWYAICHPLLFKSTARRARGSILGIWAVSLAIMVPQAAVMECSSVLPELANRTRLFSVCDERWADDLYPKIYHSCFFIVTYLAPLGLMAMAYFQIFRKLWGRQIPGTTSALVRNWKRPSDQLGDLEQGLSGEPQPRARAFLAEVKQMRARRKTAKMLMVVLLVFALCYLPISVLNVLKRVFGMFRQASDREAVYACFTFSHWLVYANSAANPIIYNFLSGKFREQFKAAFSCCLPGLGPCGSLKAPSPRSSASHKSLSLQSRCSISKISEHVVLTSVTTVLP
OX1R antag-2 – antagonists of human orexin 1 receptor (OX1R) | actives 1.8% (n = 330,000) | inhibition, % at 6.6 µM | OX1R-expressing cells, FRET antagonist read-out | Orexin/Hypocretin receptor type 1 (Homo sapiens), O43613 | AID 485270, 2010; in the data active means inhibition mostly above about 38%, no sharp cut-off; inactive means mostly below about 40%;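 further: 0% = agonist challenge alone and 100% = reference antagonist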
CHO-K1 Ca ag – counter-screen for M1 agonists: effect in parental CHO-K1 cells; Fluo-8 calcium fluorescence; scaled to maximal ATP response, vehicle zero; activation, % at 3 µM; actives 0.48% (n = 360,000); AID 602248, 2012; in the data active means activation above about 15%;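 further: untransfected CHO-K1 host cells lacking M1 receptor as counterscreen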
Numbers without * were called inactive; · = not tested or not shown.

SMILES	CHO-K1 Ca PAM	CHO parental Ca	CHO-K1 Ca antag	OX1R antag-1	OX1R antag-2	CHO-K1 Ca ag
CC(C)C[C@H]1CN([C@@H](Cc2ccccc2)CN2CCC[C@@H]2CN2C(=O)C(=O)NC[C@@H]2Cc2ccc(O)cc2)C(=O)C(=O)N1CC1CCCCC1	-8	·	30*	·	·	0
COc1ccc(C(=O)Nc2ccccc2Cc2ccccc2)c(OC)c1	52*	-19	-23	-10	8	1
CC(C)OC(=O)c1cccc(NC(=O)CSc2nnc(N)s2)c1	7	-7	-13	-18	4	2
Cc1cc(=O)n2nc(N3CCC(C(=O)NCCc4ccc(Cl)cc4)CC3)sc2n1	6	-6	-17	-15	-2	-1
Cc1ccc(Cl)cc1NC(=O)COC(=O)CSc1ccccc1	10	-4	-13	-13	7	0
Cc1noc(C)c1S(=O)(=O)Nc1ccc(C(=O)N2CCN(c3cccc(Cl)c3)CC2)cc1	-10	33*	1	56*	26	17*
COc1ccc(N2CC(C)Cn3c2nc2c3c(=O)n(Cc3ccccc3)c(=O)n2C)c(OC)c1 (stereo not drawn)	13	-22	-16	-35	14	-1
O=C(O)C1CCN(S(=O)(=O)c2ccc3[nH]ccc3c2)CC1	-14	·	26*	·	·	0
O=C(O)CC1(CC(=O)Nc2ccc(Cl)cc2C(=O)c2ccccc2)CCCC1	3	-16	-5	-15	20	0
O=C(CNC(=O)c1ccccc1)NCC(=O)OCC(=O)c1ccc(F)cc1	15	-2	-7	4	6	1
Cc1ccc(C)c(NC(=O)Nc2ccc3c(c2)OCO3)c1	-15	-8	29*	-3	33	0
COc1cc(/C=C/C(=O)NC(=O)c2ccccc2O)ccc1OC(C)=O	2	-13	5	4	66*	1
CC1CN(C(=O)c2cc([N+](=O)[O-])cc([N+](=O)[O-])c2)CC(C)O1 (stereo not drawn)	9	-17	-19	-21	62*	0
COc1ccc(/C=N/NC(=O)CSCC(=O)Nc2ccccc2)cc1	9	-10	-3	-8	10	1
CCN(C(=O)COC(=O)c1ccccc1NCc1ccco1)c1c(N)n(Cc2ccccc2)c(=O)[nH]c1=O	-12	·	-10	·	·	0
CCOCCCNC(=O)CN1C(=O)/C(=C/c2ccccc2C)Sc2ccccc21	9	-12	-6	-5	12	1
Cc1ccc(S(=O)(=O)Oc2ccccc2/C=C2/SC(=O)NC2=O)cc1	-17	2	4	-18	38*	4
O=C1CCC(=O)N1c1nc2n(n1)C(c1ccccc1)C=C(c1ccc(Br)cc1)N2 (stereo not drawn)	6	-18	3	-10	6	1
Cc1ccc([C@H]2C(C(=O)O)=CC[C@@H](c3ccc4c(c3)OCO4)N2S(=O)(=O)c2ccc(C)cc2)cc1	17	-21	-18	-6	33	0
CCN(CC)c1ccc(/C=C2\C(=O)c3ccc(C(=O)O)cc3C2=O)cc1	-7	51*	22	87*	27	38*
OC[C@@H]1CN(Cc2cccs2)C[C@H](n2cnc3c(NCc4ccco4)ncnc32)O1	4	·	-4	·	·	0
O=C(CSc1nc(=O)n2ccccc2n1)N1CCCCCC1	20	-9	-6	-6	5	1
Cc1ccc(OCCOC(=O)C2CCN(S(=O)(=O)c3ccc(C)c(C)c3)CC2)cc1	4	29*	-10	-5	16	1
CC(OC(=O)C1CC(=O)N(Cc2ccco2)C1)C(=O)Nc1cccc(C#N)c1 (stereo not drawn)	-8	·	-1	·	·	1
O=C(Nc1ccccc1C(=O)N1CCOCC1)c1ccc([N+](=O)[O-])cc1	24	-9	-10	-14	47*	2
SMILES	CHO-K1 Ca PAM	CHO parental Ca	CHO-K1 Ca antag	OX1R antag-1	OX1R antag-2	CHO-K1 Ca ag
CCCN1CCC(=O)N([C@H](CN=[N+]=[N-])CC(C)C)CC1	2	-12	13	-8	13	0
Cn1c2ccccc2c2ncn(Cc3ccc(F)cc3)c(=O)c21	3	-23	-2	-29	6	2
CCCCCCCOC(=O)C[N+](C)(C)CCOC1CC2CCC1(C)C2(C)C (stereo not drawn)	32	·	5	·	·	27*
CCn1c(SCc2nc3scc(-c4ccccc4)c3c(=O)[nH]2)nnc1-c1cccs1	14	-43	0	-6	56*	5
O=C(C1CCN(C2CCN(Cc3ccsc3)CC2)CC1)N1CCOCC1	-8	10	8	-7	0	1
CC(C)[C@H](NC(=O)[C@H](CCCN=C(N)N)NC(=O)NC(Cc1ccccc1)C(=O)O)C(=O)NC(C=O)CCCN=C(N)N (stereo partly drawn)	-6	-4	27*	-1	13	0
COc1ccc(C(=O)NCC(c2cccs2)N2CCc3ccccc32)c(OC)c1 (stereo not drawn)	58*	-31	-32	-19	19	5
O=C1c2ccccc2S(=O)(=O)c2cc(C(=O)N3CCC(O)CC3)ccc21	20	1	-14	-3	75*	0
COc1ccc(-c2nc3c(c(SCC(=O)N4CCOCC4)n2)COC(C)(C)C3)cc1	-6	8	30*	7	6	0
COc1ccc(S(=O)(=O)/N=C2\C=C(Nc3ccc(O)cc3)C(=O)c3ccccc32)cc1	-4	-23	-5	0	28	1
O=C1c2cccc3c(O)ccc(c23)C(=O)N1Cc1ccco1	-4	·	26*	·	·	65*
CC(NC(=O)c1ccncc1)C(c1cccs1)N1CCOCC1 (stereo not drawn)	21	4	-18	-5	11	1
N#Cc1ccsc1NC(=O)c1cnccn1	-3	-8	-7	14	13	0
CN(C)c1ccc(/C=C(/C(=O)c2ccc(Cl)cc2Cl)n2cncn2)cc1	12	-1	8	26	15	18*
Cc1ccc(/C=C(\CCC(=O)O)c2nc3ccccc3s2)cc1[N+](=O)[O-]	5	2	1	-6	27	0
NS(=O)(=O)c1ccc(N/N=C/c2ccc(C(=O)O)cc2)c([N+](=O)[O-])c1	11	-8	-7	-8	50*	2
COc1ccc(C2C(C(=O)N3CCCCC3)c3ccccc3C(=O)N2C)cc1 (stereo not drawn)	8	-27	3	-39	28	9
Cc1ccc(Cl)cc1N1CCN(C(=O)C2CCN(S(=O)(=O)c3c(C)nn(C)c3C)CC2)CC1	-2	35*	16	25	12	12
CC(OC(=O)CN1C(=O)c2ccccc2C1=O)C(=O)NC1CCCCC1C (stereo not drawn)	7	-2	-3	-16	17	0
CN(C)P(=O)(Nc1cccc2ccccc12)Nc1cccc2ccccc12	0	-8	-9	32	59*	0
Cn1c(O)c(N=NC(=O)CNC(=O)/C=C/c2ccccc2)c2ccccc21	6	-25	3	-14	33	1
OC1(c2cccc(C(F)(F)F)c2)CCN(c2ncnc3c2[nH]c2ccccc23)CC1	-2	2	25*	14	40	0
Cc1sc2ncnc(NCC(C)(C)N3CCOCC3)c2c1C	10	32	6	31	82*	5
